Experimental data: ChEMBL document CHEMBL1159128, “Structure-activity relationship of C5-curcuminoids and synthesis of their molecular probes thereof” (2010)

Tests used:
HCT-116 = assay: Growth inhibition of human HCT116 cells after 48 hrs by MTS assay; format: functional; details: HCT-116, 48 h
Summary of the method: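 Vehicle controls received 1% DMSO alone. Growth in treated wells was expressed as a percentage of this control and plotted against concentration, and the mean growth-inhibitory concentration (GI50) was read from the curve.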

DLD-1 = assay: Cytotoxicity against human DLD1 cells; format: functional

Structure (SMILES) | GI50 (HCT-116) [nM] | GI50 (DLD-1) [nM]
COc1cc(/C=C/C(=O)/C=C/c2ccc(O)c(OC)c2)ccc1O | 15000 | 
COc1ccc(/C=C/C(=O)/C=C(O)/C=C/c2ccc(OC)c(OC)c2)cc1OC | 2000 | 
COc1ccc(/C=C/C(=O)/C=C/c2ccc(OC)c(OC)c2)cc1OC | 1500 | 2000
COc1ccc(/C=C/C(=O)/C=C/c2ccc(OC)cc2OC)c(OC)c1 | > 50000 | 
COc1ccc(/C=C2\CCC/C(=C\c3ccc(OC)c(OC)c3)C2=O)cc1OC | > 50000 | 
COc1cccc(/C=C/C(=O)/C=C/c2cccc(OC)c2OC)c1OC | 1300 | 
COc1ccccc1/C=C/C(=O)/C=C/c1ccccc1OC | 4000 | 
COc1cc(/C=C/C(=O)/C=C/c2cc(OC)c(OC)c(OC)c2)cc(OC)c1OC | 300 | 
COc1cc(OC)c(/C=C/C(=O)/C=C/c2c(OC)cc(OC)cc2OC)c(OC)c1 | 2300 | 
COc1cc(/C=C/C(=O)/C=C/c2cc(OC)c(O)c(OC)c2)cc(OC)c1O | 800 | 
COc1ccc(/C=C/C(=O)/C=C/c2ccc(OC)c(O)c2)cc1O | 800 | 
COc1cc(OC)c(OC)cc1/C=C/C(=O)/C=C/c1cc(OC)c(OC)cc1OC | 2000 | 
COc1cc(/C=C/C(=O)/C=C/c2cc(OC)cc(OC)c2)cc(OC)c1 | 2000 | 
COc1ccc(OC)c(/C=C/C(=O)/C=C/c2cc(OC)ccc2OC)c1 | 8100 | 
COc1ccc(/C=C/C(=O)/C=C/c2ccc(OC)cc2)cc1 | 9000 | 
COc1cc(/C=C/C(=O)/C=C/c2cccc(OC(c3ccccc3)(c3ccccc3)c3ccccc3)c2)cc(OC)c1OC | 8500 | 
COc1cc(/C=C/C(=O)/C=C/c2cc(OC)c(OCc3cn(Cc4ccc(OC5CCCCO5)cc4)nn3)c(OC)c2)cc(OC)c1OC (configuration not stated) | 300 | 
COc1cc(/C=C/C(=O)/C=C/c2cc(OC)c(OCc3cn(CCCCCCCCCOC(=O)CCC4=[N+]5C(=Cc6c(C)cc(C)n6[B-]5(F)F)C=C4)nn3)c(OC)c2)cc(OC)c1OC | 15000 | 
COc1cc(/C=C/C(=O)/C=C/c2cc(OC)c(OCc3cn(CCCCCCCCCO)nn3)c(OC)c2)cc(OC)c1OC | 800 | 
COc1cc(/C=C/C(=O)/C=C/c2cc(OC)c(OCc3cn(CCCCCCCCCCNC(=O)OC(C)(C)C)nn3)c(OC)c2)cc(OC)c1OC | 800 | 
COc1cc(/C=C/C(=O)/C=C/c2cc(OC)c(OCc3cn(CCCCCCCCCCOC(=O)CSCc4c(C)n5c(C)c(C)c(=O)n5c4=O)nn3)c(OC)c2)cc(OC)c1OC | 2600 | 
COc1ccc(/C=C/C(=O)c2ccc(OC)c(OC)c2)cc1OC | 7000 | 

Structure (SMILES) | GI50 (HCT-116) [nM] | GI50 (DLD-1) [nM]
COc1cc(OC)c(OC)c(OC)c1/C=C/C(=O)/C=C/c1c(OC)cc(OC)c(OC)c1OC | > 50000 | 
COc1cccc(/C=C/C(=O)/C=C/c2cccc(OC)c2)c1 | 9100 | 
COc1ccc(/C=C/C(=O)/C=C/c2cc(OC)c(OC)c(OC)c2)cc1 | 3000 | 
COc1cccc(/C=C/C(=O)/C=C/c2cc(OC)c(OC)c(OC)c2)c1 | 6900 | 
COc1cc(/C=C/C(=O)/C=C/c2ccc(OC)c(OC)c2)ccc1O | 700 | 
COc1cc(/C=C/C(=O)/C=C/c2ccc(OC)c(OC)c2OC)cc(OC)c1OC | 1900 | 
COCOc1ccc(/C=C/C(=O)/C=C/c2ccc(OCOC)c(OCOC)c2)cc1OCOC | 800 | 
COc1ccc(/C=C/C(/C=C/c2ccc(OC)c(OC)c2)=NO)cc1OC | > 50000 | 
CCCSC(CC(=O)/C=C/c1ccc(OC)c(OC)c1)c1ccc(OC)c(OC)c1 (configuration not stated) | 22000 | 
COc1ccc(/C=C/C(=O)CCc2ccc(OC)c(OC)c2)cc1OC | > 50000 | 
COc1ccc(CCC(=O)CCc2ccc(OC)c(OC)c2)cc1OC | > 50000 | 
COc1cccc(OC)c1/C=C/C(=O)/C=C/c1c(OC)cccc1OC | 9000 | 
COc1ccc(/C=C/C(=O)/C=C/c2ccc(OC)c(OC)c2OC)c(OC)c1OC | 3500 | 
COc1ccc(OC)c(OC)c1/C=C/C(=O)/C=C/c1c(OC)ccc(OC)c1OC | 2300 | 
COc1cc(/C=C/C(=O)/C=C/c2cccc(O)c2)cc(OC)c1OC | 900 | 
C=C1CC2CC(C1)/C(=C\c1ccc(OC)c(OC)c1)C(=O)/C2=C/c1ccc(OC)c(OC)c1 | > 50000 | 
COc1cc(/C=C/C(=O)/C=C/c2cc(OC)c(OCCN=[N+]=[N-])c(OC)c2)cc(OC)c1OC | 9700 | 
COCOc1cccc(/C=C/C(=O)/C=C/c2cc(OC)c(OC)c(OC)c2)c1 | 4000 | 
CCOC(C)Oc1c(OC)cc(/C=C/C(=O)/C=C/c2cc(OC)c(OC)c(OC)c2)cc1OC (configuration not stated) | 1500 | 
C#CCOc1c(OC)cc(/C=C/C(=O)/C=C/c2cc(OC)c(OC)c(OC)c2)cc1OC | 1800 | 
C#CCOc1c(OC)cc(/C=C/C(=O)/C=C/c2cc(OC)c(OCC#C)c(OC)c2)cc1OC | 300 | 
COc1cc(/C=C/C(=O)/C=C/c2cc(OC)c(OCCN=[N+]=[N-])c(OC)c2)cc(OC)c1OCCN=[N+]=[N-] | 7600 | 

Structure (SMILES) | GI50 (HCT-116) [nM] | GI50 (DLD-1) [nM]
COc1ccc(/C=C/C(=O)/C=C/c2ccc(OC)c(OC)c2)cc1 | 4000 | 
COc1cc(/C=C/C(=O)/C=C/c2cccc(OS(=O)(=O)C(F)(F)F)c2)cc(OC)c1OC | 2400 | 
COc1cc(/C=C/C(=O)/C=C/c2cccc(C#Cc3ccccc3)c2)cc(OC)c1OC | 8100 | 
CCOC(C)Oc1cccc(/C=C/C(=O)/C=C/c2cc(OC)c(OC)c(OC)c2)c1 (configuration not stated) | 1400 | 
COc1cc(/C=C/C(=O)/C=C/c2cccc(Cl)c2)cc(OC)c1OC | 17000 | 
COc1cc(/C=C/C(=O)/C=C/c2cc(OC)c(OC)c(OC)c2)cc(OC)c1O | 800 | 
COc1cc(/C=C/C(=O)/C=C/c2cc(OC)c(OCC(=O)O)c(OC)c2)cc(OC)c1OC | 38000 | 
COC(=O)COc1c(OC)cc(/C=C/C(=O)/C=C/c2cc(OC)c(OC)c(OC)c2)cc1OC | 7000 | 
COc1ccc(/C=C/C(=O)/C=C/c2ccc(OC)c(OC)c2)cc1O | 1500 | 
COCOc1c(OC)cc(/C=C/C(=O)/C=C/c2cc(OC)c(OCOC)c(OC)c2)cc1OC | 300 | 
O=C(/C=C/c1ccc2c(c1)OCO2)/C=C/c1ccc2c(c1)OCO2 |  | > 50000
CCCCCCCCCCCCCCOc1cccc(/C=C/C(=O)/C=C/c2cc(OC)c(OC)c(OC)c2)c1 | > 50000 | 
COc1cc(/C=C/C(=O)/C=C/c2ccccc2)cc(OC)c1OC | 4400 | 
C#CCOc1c(OC)cc(/C=C/C(=O)/C=C/c2cc(OC)c(OCOC)c(OC)c2)cc1OC | 2400 | 
COc1cc(/C=C/C(=O)/C=C/c2cccc(OC(=O)C34CC5CC(CC(C5)C3)C4)c2)cc(OC)c1OC | 7600 | 
COc1ccc(/C=C/C(=O)/C=C/c2cc(OC)c(OC)c(OC)c2)cc1OC | 400 | 
COc1cc(/C=C/C(=O)/C=C/c2cc(OC)c(OCCO)c(OC)c2)cc(OC)c1OCCO | 500 | 
COc1cc(OC)c(OC)cc1/C=C/C(=O)/C=C/c1cc(OC)c(OC)c(OC)c1 | 3300 | 
COc1cc(/C=C/C(=O)/C=C/c2cc(OC)c(OCCO)c(OC)c2)cc(OC)c1OC | 1700 | 
O=C(/C=C/c1cc(O)cc(O)c1)/C=C/c1cc(O)cc(O)c1 | 1500 | 
COc1ccc(CCC(O)CCc2ccc(OC)c(OC)c2)cc1OC | > 50000 | 
COc1cc(/C=C/C(=O)CC(=O)/C=C/c2ccc(O)c(OC)c2)ccc1O [CURCUMIN] |  | 8000
